Assay outcomes deposited in PubChem BioAssay by several laboratories.
Sampled rows, rich in hits. Any-hit rate of the full collection: about 3%.
MC4R antagonist: antagonists of human melanocortin 4 receptor (MC4R); inhibition, % at 6.5 µM; MC4R-expressing cells, MTII-stimulated cAMP, LANCE TR-FRET; P32245; 360,000 tested, 0.48% active;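 active = inhibition above its plate's cutoff, the mean of tested wells on that plate plus 3 SD, cut at about 29% in these data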;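 note: 0% = Melanotan II alone and 100% = Melanotan II plus saturating MCL0020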
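Material – human MC4R-expressing U2OS cells · Repeats – no replicates · Detection – TR-FRET with Eu-cAMP and labeled anti-cAMP, 671 nm · Times – compound 30 min, challenge 1 h, detection 1 h · Compound – single nominal compound dose of 6.5 µM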
PfGluPho inh: PfG6PD (Plasmodium falciparum) enzyme inhibition; 350,000 tested, 0.78% active; inhibition, % at 20 µM; PfGluPho enzyme, NADPH resazurin-diaphorase fluorescence; AID 504690;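 active = inhibition reaching at least a set limit at 20 µM in the primary screen, cut at about 59% in these data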;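 note: 0% = DMSO wells with substrate and 100% = DMSO wells lacking glucose-6-phosphate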
Beta2AR agonist: agonists of human beta-2 adrenergic receptor inducing internalization; P07550; Am2.2-beta2AR cells, FAP receptor internalization, flow cytometry; response, % (no concentration beside the values); 340,000 tested, 0.43% active; AID 504454;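 active = response above a set limit, near 3 SD of response in nonfluorescent compounds, cut at about 42% in these data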
Target sequence (P07550 whole entry, looked up): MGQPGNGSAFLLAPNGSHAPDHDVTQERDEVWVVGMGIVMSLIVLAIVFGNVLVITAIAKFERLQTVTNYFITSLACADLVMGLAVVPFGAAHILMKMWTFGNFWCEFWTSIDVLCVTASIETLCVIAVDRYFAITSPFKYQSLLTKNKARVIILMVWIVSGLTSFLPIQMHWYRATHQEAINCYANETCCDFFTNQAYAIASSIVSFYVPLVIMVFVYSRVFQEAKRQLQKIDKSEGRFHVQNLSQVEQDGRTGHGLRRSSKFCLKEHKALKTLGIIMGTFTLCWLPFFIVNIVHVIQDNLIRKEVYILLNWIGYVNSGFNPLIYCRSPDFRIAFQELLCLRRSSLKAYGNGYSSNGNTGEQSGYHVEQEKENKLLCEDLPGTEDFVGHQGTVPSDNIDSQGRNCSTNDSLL
ABHD5-PLIN5 inh: ABHD5-PLIN5 protein interaction inhibition. Q00G26+Q8WTS1. Split G. princeps luciferase complementation, luminescence, 4 h. inhibition, % at 4 µM. 360,000 tested, 0.78% active;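 active = inhibition above the mean inhibition across every tested compound plus 3 SD, cut at about 22% in these data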;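 note: 0% = DMSO only wells and the 100% control is not disclosed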
MC4R ag barr: agonists of human melanocortin 4 receptor (MC4R) beta-arrestin; P32245; U2OS MC4R beta-arrestin complementation, luminescence; percent of melanotan II response, DMSO zero; activation, % at 8.9 µM; AID 540308; 360,000 tested, 0.98% active;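 active = activation above a per-plate cutoff, the mean activation of sample wells on that plate plus 3 SD, cut at about 8% in these data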
MC4R barr ag: human MC4R beta-arrestin agonism confirmation; shares compounds with MC4R ag barr; U2OS MC4R beta-arrestin recruitment, luminescence; scaled DMSO 0%, Melanotan II 100%; activation, % at 8.9 µM; 2,400 tested, 31% active; AID 602192;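 active = mean activation across replicates above the hit cutoff set in the earlier primary screen, cut at about 8% in these data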
MOR-DOR barr ag: activates mu-delta opioid heterodimer, MC4R agonist counter-screen; shares compounds with MC4R ag barr; U2OS PathHunter beta-arrestin, beta-gal luminescence; percent of deltorphin B response, DMSO zero; activation, % at 9.2 µM; 2,400 tested, 5.8% active; AID 602194;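 active = mean activation across replicates exceeds the hit threshold derived in the earlier primary screen, cut at about 18% in these data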;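 note: 100% = deltorphin B at 0.9 µM final and 0% = DMSO alone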
The depositor's hits bear a star; . = no result given.

SMILES	MC4R antagonist	PfGluPho inh	Beta2AR agonist	ABHD5-PLIN5 inh	MC4R ag barr	MC4R barr ag	MOR-DOR barr ag
O=C(NCC(O)c1ccccc1)c1ccc(Cl)c(S(=O)(=O)N2CCCC2)c1 (configuration not stated)	-6	0	2	1	2	.	.
Cc1cccc2sc(NNC(=O)c3ccc(S(=O)(=O)N4CCCC(C)C4)cc3)nc12 (configuration not stated)	8	16	22	2	2	.	.
COc1cc(C(=O)N2CCCC(c3cc(C(=O)NCc4ccccc4)no3)C2)cc(OC)c1C (configuration not stated)	-3	.	.	0	-2	.	.
C/C(=N\NC(=O)c1ccc(CN(C)S(=O)(=O)c2ccc(C)cc2)cc1)c1ccc(OC(F)F)cc1	10	-13	5	-2	4	.	.
COc1ccc(CNC(=O)COC(=O)c2cc3ccccc3cc2O)cc1OC	9	14	6	6	14*	3	4
Clc1ccc(-n2ncc3c(NCc4ccc5c(c4)OCO5)ncnc32)cc1	6	1	-1	-1	10*	3	7
OC(CNCCc1ccc(C(F)(F)F)cc1)COc1ccc2ccccc2c1 (configuration not stated)	6	26	11	-12	12*	9.4*	7
C/C(=N\NC(=O)Nc1ccccc1)c1ccc2ccccc2c1	0	1	13	0	21*	4	6
CCOc1ccc(-n2cnc3sc(C)c(C)c3c2=O)cc1	0	5	-5	-3	0	.	.
C=CC[C@H](CC(=O)N[C@H](CO)Cc1ccccc1)C(=O)N[C@H](COC(=O)[C@H](CC=C)CC(=O)OC(C)(C)C)Cc1c[nH]c2ccccc12	8	11	-2	-7	22*	1	3
Cn1c(=O)c(C(=O)CSc2ccccc2)c(N)n(Cc2ccccc2)c1=O	-2	-8	-9	14	30*	1	9
S=c1[nH]nc(-c2cc(-c3ccccc3)n[nH]2)n1/N=C/c1c(Cl)cccc1Cl	8	23	-35	-2	-1	.	.
O=C(Nc1ccc(C(=O)N2CCN(c3ccncc3)CC2)cc1)c1ccc(Br)o1	.	.	.	2	.	.	.
NC(c1ccccc1)c1csc(NC(=O)Nc2ccccc2Oc2ccccc2)n1 (configuration not stated)	-4	.	.	1	23*	35*	13
Cc1ccc(NC(=O)c2ccc(Cn3cc([N+](=O)[O-])cn3)cc2)c(C)c1	0	-6	-9	-3	0	.	.
O=C(CSc1ccccc1)Nc1ccc(C(=O)Nc2ccc(O)cc2)cc1	5	12	-1	-4	28*	15*	5
CCc1cc(-c2n[nH]c(CCC(=O)O)c2-c2nc3ccccc3n2C)c(O)cc1O	-2	25	-8	-3	-3	.	.
CC1(c2nnc(-c3cccc(Cl)c3)o2)CC(c2ccccc2)=NO1 (configuration not stated)	1	12	2	-2	0	.	.
O=S(=O)(Nc1ccccn1)c1cnc(Cl)c(Br)c1	12	-18	5	5	0	.	.
O=C(COc1ccc2ccccc2c1)N[C@@H](C(=O)O)c1ccc(O)cc1	17	-9	5	-1	3	.	.
COc1ccc(CCNC(=O)c2c(O)c3c([nH]c2=O)CCCC3)cc1	16	9	-4	2	10*	8.6*	5
O=C(Cc1cccs1)Nc1nnc(SCc2cccc3ccccc23)s1	3	-38	-2	-18	12*	3	3
CCCNc1c(NS(=O)(=O)c2ccc3c(c2)CCCC3)c(=O)oc2ccccc12	6	12	4	0	14*	3	3
COc1ccc(NC(=O)C(Cl)=C(Cl)Cl)cn1	18	7	0	5	-3	.	.
CCN(CC)S(=O)(=O)c1ccc(N2CCOCC2)c(NCC(=O)Nc2ccc(F)cc2)c1	-7	-10	4	2	3	.	.
SMILES	MC4R antagonist	PfGluPho inh	Beta2AR agonist	ABHD5-PLIN5 inh	MC4R ag barr	MC4R barr ag	MOR-DOR barr ag
CC(C)(C)C(=O)Nc1nc2cc3c(cc2s1)OCO3	6	4	-5	0	-1	.	.
OCCN(CCO)c1ccc(C(c2ccc(Cl)cc2)c2ccc(N(CCO)CCO)cc2Cl)c(Cl)c1	15	3	21	9	6	.	.
NC(=O)CC(NC(=O)c1ccccc1)c1ccc(NCCc2cccc(F)c2)c([N+](=O)[O-])c1 (configuration not stated)	5	14	1	6	-1	.	.
COc1ccc(/C=N/NC(=O)Nc2cccc3nsnc23)cc1OC	1	-2	17	0	11*	1	12
CCc1noc(C)c1C(=O)NCCN1C(=O)S/C(=C\c2ccc(OC)cc2)C1=O	3	1	-6	3	-3	.	.
CCOC(=O)C1(C)CCCCCN1C(=O)c1ccc(OC)c(C(F)(F)F)c1 (configuration not stated)	13	.	.	-4	10*	3	5
O=C(CCc1ccccc1)N1CCCC(Nc2ccc(F)cc2)C1 (configuration not stated)	3	8	6	-7	-2	.	.
CC(=O)Nc1ccc(NC(=O)C(C)OC(=O)CCC2CCCC2)cc1 (configuration not stated)	-4	2	-1	6	-2	.	.
CC(=O)Nc1ccc(S(=O)(=O)N2CCN=C2SCc2ccccc2C)cc1	1	-1	-7	13	0	.	.
CCN(CC)c1ccc(S(=O)(=O)N(CC)CC)cc1NC(=O)c1cccnc1	15	5	5	-3	-2	.	.
O=C(CN1CCN(c2ccccc2)CC1)NC(=O)NCc1ccccc1	5	-6	-7	-1	14*	5	2
O=C1CC(C(=O)Nc2ccccc2)C2(CCCC2)O1 (configuration not stated)	3	-16	-3	-4	1	.	.
Cc1ccccc1OCC(=O)Nc1sc2c(c1C#N)CCC2	17	-1	-8	1	17*	2	4
O=C(COC(=O)c1ccc2ncsc2c1)Nc1cc([N+](=O)[O-])ccc1Cl	1	-3	-5	4	23*	8	13
O=C(Nc1nnc(CC(c2ccccc2)c2ccccc2)s1)c1ccco1	7	-24	3	-3	20*	2	2
O=C(COc1ccccc1[N+](=O)[O-])Nc1ccc2c(c1)CCC2	2	10	-4	-4	13*	2	3
Cn1cnc(S(=O)(=O)N2CCN(C(c3ccccc3)c3ccccc3)CC2)c1	2	-14	3	7	1	.	.
